For test [1], the species on record is Sus scrofa. Nature of the test: Inhibition of H+/K+ ATPase in pig stomach at 1 uM. Type of test: tissue-based. The procedure, abridged:
(§1)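 Enzyme from hog fundic mucosa: vesicles were isolated by differential and sucrose/Ficoll gradient centrifugation, lyophilized, resuspended in water, kept at -80° and used within 2–3 weeks. The 1 ml assay held 10 µg vesicle protein, 3 mM MgSO₄, 3 mM ATP and 40 mM Tris/HCl pH 7.4, ±15 mM KCl. Inorganic phosphate was the read-out, and H⁺,K⁺-ATPase activity was taken as the K⁺-dependent difference.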

Test [2] is filed under the species Sus scrofa. Nature of the test: Inhibition of H+/K+ ATPase in pig stomach at 10 uM. Type of test: tissue-based. The essentials: as §1
The species named for test [3] is Sus scrofa. The test is described as follows: Inhibition of H+/K+ ATPase in pig stomach at 100 uM. The class given is tissue-based. The essentials:
as §1

Test [4] is described as follows: Inhibition of H+/K+ ATPase in pig stomach. Type of test: tissue-based, Sus scrofa. The procedure, abridged:
as §1

“And” between values parts separate entries of the source, which are not always exact repeats. Equal entries are not always repeated.

What is called inhibition is the drop in the measured response relative to a control, in per cent. As a reminder, the IC50 is the midpoint of a concentration-inhibition curve.

For `COC(=O)[C@]1(C)CCC[C@@]2(C)[C@H]1[C@H](OC(=O)c1ccccc1)C[C@H]1C/C(=N\O)[C@@]3(C)CC[C@]12C3`, the results for the inhibition in test [1], in test [2] and in test [3] were 24%, 67% and 75%, respectively.
For the molecule `COC(=O)[C@]1(C)CCC[C@@]2(C)[C@H]1[C@H](OC(=O)c1ccccc1)C[C@H]1C[C@@H](OC(C)=O)[C@@]3(C)CC[C@]12C3`, the values for the inhibition in test [1], in test [2] and in test [3] were 35%, 58% and 61%, respectively. For the same molecule, half-maximal inhibition in test [4] (IC50) was put at 3 µM.
As for `C[C@]12CC[C@]3(C1)[C@H](C/C2=N\O)C[C@@H](OC(=O)c1ccccc1)[C@H]1[C@](C)(C(=O)O)CCC[C@@]13C`, the inhibition was 11% in test [1], 26% in test [2] and 80% in test [3].
For `COC(=O)[C@]1(C)CCC[C@@]2(C)[C@H]1[C@H](O)C[C@H]1C[C@H](O)[C@@]3(C)CC[C@]12C3`, in that order: -2%, 5% and 22%.
On the same counts, the results for `CC(=O)O[C@H]1C[C@@H]2C[C@@H](O)[C@H]3[C@](C)(C(=O)O)CCC[C@]3(C)[C@]23CC[C@@]1(C)C3` are 2%, 13% and 21%.
On the same counts, the results for `COC(=O)[C@]1(C)CCC[C@@]2(C)[C@H]1[C@H](OC(=O)c1ccccc1)C[C@H]1C[C@H](O)[C@@]3(C)CC[C@]12C3` are 10%, 64% and 68%.
Regarding `C[C@]12CC[C@]3(C1)[C@@H](C[C@@H](O)[C@H]1[C@](C)(CO)CCC[C@@]13C)C[C@@H]2O`, in test [3], the inhibition stood at 24%.
As for `C[C@@]12CC[C@]3(C1)[C@H](CC2=O)C[C@@H](OC(=O)c1ccccc1)[C@H]1[C@](C)(CO)CCC[C@@]13C`, the inhibition in test [1] is -1%; in test [2], 21%; in test [3], 45%.
For the molecule `COC(=O)[C@]1(C)CCC[C@@]2(C)[C@H]1[C@H](OC(=O)c1ccccc1)C[C@H]1CC(=O)[C@@]3(C)CC[C@]12C3`, the inhibition was found to be 36% in test [1], 74% in test [2] and 81% in test [3]. In test [4], this molecule showed an IC50 of 3 µM.
Regarding `C[C@]12CC[C@]3(C1)[C@@H](C[C@@H](O)[C@H]1[C@](C)(C(=O)O)CCC[C@@]13C)C[C@@H]2O`, the inhibition in test [3] came to 8%.
Turning to `CC(=O)OC[C@]1(C)CCC[C@@]2(C)[C@H]1[C@H](O)C[C@H]1C[C@H](OC(C)=O)[C@@]3(C)CC[C@]12C3`, the results for the inhibition in test [1], in test [2] and in test [3] were 5%, 40% and 79%, respectively.
On to `COC(=O)[C@]1(C)CCC[C@@]2(C)[C@H]1[C@H](OC(=O)c1ccccc1)C[C@H]1C[C@@H](O)[C@@]3(C)CC[C@]12C3`, for which the inhibition in test [1] is 12%; in test [2], 59%; in test [3] it was 64%.
For `C[C@]12CC[C@]3(C1)[C@@H](CC(=O)[C@H]1[C@](C)(C(=O)O)CCC[C@@]13C)CC2=O`, in that order: -1%, 1% and 12%.
On the same counts, the results for `C[C@]12CC[C@]3(C1)[C@H](C[C@H]2O)C[C@@H](OC(=O)c1ccccc1)[C@H]1[C@](C)(C(=O)O)CCC[C@@]13C` are -4%, 3% and 30%.
For `CC(=O)OC[C@]1(C)CCC[C@@]2(C)[C@H]1[C@H](OC(C)=O)C[C@H]1C[C@H](OC(C)=O)[C@@]3(C)CC[C@]12C3`, in that order: 13%, 18% and 57%.
As to `C[C@]12CC[C@]3(C1)[C@@H](C[C@@H](O)[C@H]1[C@](C)(CO)CCC[C@@]13C)C[C@H]2O`, the inhibition in test [2] is -3%; in test [3], 7%.
Consider `COC(=O)[C@]1(C)CCC[C@@]2(C)[C@H]1[C@H](OC(=O)c1ccccc1)C[C@H]1C[C@H](OC(C)=O)[C@@]3(C)CC[C@]12C3`, for which the values for the inhibition in test [1], in test [2] and in test [3] were 49%, 61% and 62%, respectively.
On to `C[C@]12CC[C@]3(C1)[C@H](CC2=O)C[C@@H](OC(=O)c1ccccc1)[C@H]1[C@@](CO)(C(=O)O)CCC[C@@]13C`, for which the inhibition in test [3] was found to be 24%.
With `C[C@]12CC[C@]3(C1)[C@H](CC2=O)C[C@@H](OC(=O)c1ccccc1)[C@H]1[C@](C)(C(=O)O)CCC[C@@]13C`, the inhibition in test [1] was 7% and -0%; in test [2] it was 21% and 14%; in test [3] it was 62% and 64%.
Turning to `CC(=O)OC[C@]1(C)CCC[C@@]2(C)[C@H]1[C@H](O)C[C@H]1C[C@@H](OC(C)=O)[C@@]3(C)CC[C@]12C3`, the results for the inhibition in test [1], in test [2] and in test [3] were -2%, 33% and 62%, respectively.
On the same counts, the results for `COC(=O)[C@]1(C)CCC[C@@]2(C)[C@H]1[C@H](O)C[C@H]1CC(=O)[C@@]3(C)CC[C@]12C3` are -5%, 4% and 52%.
On the same counts, the results for `CC(=O)O[C@H]1C[C@@H]2C[C@@H](OC(=O)c3ccccc3)[C@H]3[C@](C)(C(=O)O)CCC[C@]3(C)[C@]23CC[C@@]1(C)C3` are 3%, 21% and 94%.
For `C[C@]12CC[C@]3(C1)[C@@H](C[C@@H](OC(=O)c1ccccc1)[C@H]1[C@](C)(C(=O)O)CCC[C@@]13C)C[C@@H]2O`, in that order: 1%, 12% and 72%.
As for `CC(=O)OC[C@]1(C)CCC[C@@]2(C)[C@H]1[C@H](OC(=O)c1ccccc1)C[C@H]1CC(=O)[C@@]3(C)CC[C@]12C3`, the inhibition in test [1] was determined as 40%; in test [2] it was 71%; in test [3], 72%.
For `CC(=O)O[C@@H]1C[C@@H]2C[C@@H](OC(=O)c3ccccc3)[C@H]3[C@](C)(C(=O)O)CCC[C@]3(C)[C@]23CC[C@@]1(C)C3`, in that order: 7%, 38% and 98%.
For `CC(=O)O[C@@H]1C[C@H]2CC(=O)[C@@]3(C)CC[C@@]2(C3)[C@@]2(C)CCC[C@@](C)(C(=O)O)[C@H]12`, in that order: 1%, 7% and 33%.

These data come from ChEMBL document CHEMBL1158957, “Scopadulciol, an inhibitor of gastric H+, K(+)-ATPase from Scoparia dulcis, and its structure-activity relationships” (J Nat Prod, 1991).
